Measured values as given in ChEMBL document CHEMBL3091446, “Development of fluorinated CB(2) receptor agonists for PET studies” (Bioorg Med Chem, 2013).

What was measured:
Cannabinoid receptor 2 [1] = target: T1, Cannabinoid receptor 2 (Homo sapiens, UniProt P34972); assay: Displacement of [3H]CP-55,940 from human recombinant cannabinoid CB2 receptor expressed in CHO cells at 1 uM; type: cell-based
Cannabinoid receptor 2 [2] = target: T1, Cannabinoid receptor 2; assay: Displacement of [3H]CP-55,940 from human recombinant cannabinoid CB2 receptor expressed in CHO cells; type: cell-based
[3] = Lipophilicity, log P of the compound; type: physicochemical; settings: octanol/water
Cannabinoid receptor 2 [4] = target: T1, Cannabinoid receptor 2; assay: Binding affinity to human cannabinoid CB2 receptor
Method in brief: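 Membranes from sonicated CHO cells stably expressing human CB2 (about 100,000 cells/well). Incubated 120 min at 37 °C with 1 nM [3H]CP-55,940, test compound at 10^-10 to 10^-5 M, in TRIS pH 7.4 with 12 mM MgCl2 and 2% BSA. Nonspecific binding defined by 10 µM CP-55,940. Filtration and scintillation counting; duplicates. IC50 by nonlinear regression, converted to Ki by Cheng-Prusoff (Kd 11.8 nM).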

Cannabinoid receptor 1 [5] = target: T2, Cannabinoid receptor 1 (Homo sapiens, UniProt P21554); assay: Binding affinity to human cannabinoid CB1 receptor
T2 sequence (P21554 whole entry): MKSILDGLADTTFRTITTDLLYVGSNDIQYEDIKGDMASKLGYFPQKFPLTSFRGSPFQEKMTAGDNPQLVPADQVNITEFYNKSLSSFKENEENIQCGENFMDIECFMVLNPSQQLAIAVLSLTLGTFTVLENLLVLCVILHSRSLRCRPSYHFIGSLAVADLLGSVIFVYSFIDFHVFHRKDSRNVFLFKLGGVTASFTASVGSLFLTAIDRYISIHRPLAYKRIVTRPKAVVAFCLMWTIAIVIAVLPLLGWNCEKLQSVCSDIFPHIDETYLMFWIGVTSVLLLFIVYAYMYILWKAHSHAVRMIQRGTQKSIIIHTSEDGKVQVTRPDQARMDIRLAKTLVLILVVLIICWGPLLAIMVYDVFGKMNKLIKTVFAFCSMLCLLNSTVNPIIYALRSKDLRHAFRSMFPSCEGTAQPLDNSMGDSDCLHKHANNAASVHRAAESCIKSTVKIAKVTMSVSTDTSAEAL

Cannabinoid receptor 1 [6] = target: T2, Cannabinoid receptor 1; assay: Displacement of [3H]CP-55,940 from human recombinant cannabinoid CB1 receptor expressed in CHO cells; type: cell-based
[7] = Metabolic stability in mouse plasma assessed as compound remaining after 10 mins; type: ADME, cell-free; settings: read-out: Stability
Homo sapiens = species: Homo sapiens; assay: Selectivity ratio of Ki for human recombinant cannabinoid CB1 receptor to Ki for human recombinant cannabinoid CB2 receptor

T1 sequence (P34972 whole entry): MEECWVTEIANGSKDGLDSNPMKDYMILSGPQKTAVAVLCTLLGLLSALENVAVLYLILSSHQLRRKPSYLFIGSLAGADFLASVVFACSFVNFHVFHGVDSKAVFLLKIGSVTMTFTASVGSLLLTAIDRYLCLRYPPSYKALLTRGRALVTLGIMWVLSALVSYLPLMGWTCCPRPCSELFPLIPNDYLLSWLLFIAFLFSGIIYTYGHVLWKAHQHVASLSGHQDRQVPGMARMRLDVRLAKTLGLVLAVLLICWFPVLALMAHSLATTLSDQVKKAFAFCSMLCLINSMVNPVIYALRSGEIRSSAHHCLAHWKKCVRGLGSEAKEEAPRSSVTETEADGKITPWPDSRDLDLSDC

Structure (SMILES) | inhibition (Cannabinoid receptor 2 [1]) [%] | Ki (Cannabinoid receptor 2 [2]) [nM] | further results
Cc1ccc(-c2noc(CCC(=O)Nc3ccc4c(c3)c3ccccc3n4CCF)n2)cc1 |  | 377 | 
Cc1ccc(-c2noc(CCCC(=O)Nc3ccc4c(c3)c3ccccc3n4CCCO)n2)cc1 | 13 |  | 
COc1ccc(S(=O)(=O)c2ccc([C@H](C)NS(C)(=O)=O)cc2)c(S(=O)(=O)c2ccc(O[11CH3])cc2)c1 |  |  | logP [3]: 2.15; Ki (Cannabinoid receptor 2 [4]): 4.5 nM; Ki (Cannabinoid receptor 1 [5]): 79 nM
O=C(CCc1nc(-c2ccc(F)cc2)no1)Nc1ccc2c(c1)c1ccccc1n2CCF |  | 41 | IC50 (Cannabinoid receptor 1 [6]): > 1000 nM
CCCCOc1c(O[11CH3])ccc2cc(C(=O)NC3CCCCC3)c(=O)[nH]c12 |  |  | remaining at 10 min [7]: 24%; Ki (Cannabinoid receptor 1 [5]): > 1000 nM
O=C(CCc1nc(-c2ccc(F)cc2)no1)Nc1ccc2c(c1)c1ccccc1n2CCCO |  | 195 | 
O=C(CCc1nc(-c2ccc(F)cc2Br)no1)Nc1ccc2c(c1)c1ccccc1n2CCF |  | 5.8 | Ratio Ki (Homo sapiens): > 200; IC50 (Cannabinoid receptor 1 [6]): > 1000 nM
O=C(CCc1nc(-c2ccc(Cl)cc2)no1)Nc1ccc2c(c1)c1ccccc1n2CCO |  | 990 | 
Cc1ccc(-c2noc(CCCC(=O)Nc3ccc4c(c3)c3ccccc3n4CCF)n2)cc1 | 0 |  | 
CCCCOc1c(OC)ccc2cc(C(=O)NCc3ccc([18F])cc3)c(=O)[nH]c12 |  |  | Ki (Cannabinoid receptor 2 [4]): 2.8 nM; Ki (Cannabinoid receptor 1 [5]): > 10000 nM
O=C(CCc1nc(-c2ccc(F)cc2Br)no1)Nc1ccc2c(c1)c1ccccc1n2CCCO |  | 33 | IC50 (Cannabinoid receptor 1 [6]): > 1000 nM
Cc1ccc(-c2noc(CCCC(=O)Nc3ccc4c(c3)c3ccccc3n4CCCF)n2)cc1 | 0 |  | 
CCn1c2ccccc2c2cc(NC(=O)CCc3nc(-c4ccc(F)cc4C#N)no3)ccc21 |  | 6.98 | Ki (Cannabinoid receptor 1 [6]): > 10 µM
O=C(CCCc1nc(-c2ccc(F)cc2)no1)Nc1ccc2c(c1)c1ccccc1n2CCCF | 0 |  | 
O=C(CCc1nc(-c2ccc(Cl)cc2)no1)Nc1ccc2c(c1)c1ccccc1n2CCF |  | 291 | 
Cc1s/c(=N\C(=O)C2C(C)(C)C2(C)C)n(CCO[11CH3])c1C |  |  | Ki (Cannabinoid receptor 2 [4]): 0.64 nM; Ki (Cannabinoid receptor 1 [5]): 270 nM
O=C(CCc1nc(-c2ccc(F)cc2Br)no1)Nc1ccc2c(c1)c1ccccc1n2CCCF |  | 1800 | 
O=C(CCCc1nc(-c2ccc(F)cc2Br)no1)Nc1ccc2c(c1)c1ccccc1n2CCF |  | 559 | 
O=C(CCc1nc(-c2ccc(F)cc2)no1)Nc1ccc2c(c1)c1ccccc1n2CCO |  | 1100 | 
Cc1c(CCN2CCOCC2)c2cc(O[11CH3])ccc2n1C(=O)c1cccc(Cl)c1Cl |  |  | Ki (Cannabinoid receptor 2 [4]): 35 nM; Ki (Cannabinoid receptor 1 [5]): 6000 nM
O=C(CCc1nc(-c2ccc(F)cc2Br)no1)Nc1ccc2c(c1)c1ccccc1n2CCCCO |  | 96 | IC50 (Cannabinoid receptor 1 [6]): > 1000 nM
O=C(CCCc1nc(-c2ccc(Cl)cc2)no1)Nc1ccc2c(c1)c1ccccc1n2CCO |  | 584 | 
O=C(CCc1nc(-c2ccc(F)cc2Br)no1)Nc1ccc2c(c1)c1ccccc1n2CCO |  | 367 | 
N#Cc1cc(F)ccc1-c1noc(CCC(=O)Nc2ccc3c(c2)c2ccccc2n3CCO)n1 |  | 486 | 
O=C(CCc1nc(-c2ccc(Br)cc2F)no1)Nc1ccc2c(c1)c1ccccc1n2CCF |  | 476 | 
CCCCOc1c(OCC[18F])ccc2cc(C(=O)NC3CCCCC3)c(=O)[nH]c12 |  |  | remaining at 10 min [7]: 41%; Ki (Cannabinoid receptor 1 [5]): > 1000 nM
N#Cc1cc(F)ccc1-c1noc(CCC(=O)Nc2ccc3c(c2)c2ccccc2n3CCF)n1 |  | 858 | IC50 (Cannabinoid receptor 1 [6]): > 1000 nM

Now from value to compound, other results behind:

inhibition (Cannabinoid receptor 2 [1]) [%] | Structure (SMILES) | Ki (Cannabinoid receptor 2 [2]) [nM] | further results
35 | O=C(CCc1nc(-c2ccc(F)cc2Br)no1)Nc1ccc2c(c1)c1ccccc1n2CCCCF |  | 
9 | O=C(CCCc1nc(-c2ccc(F)cc2Br)no1)Nc1ccc2c(c1)c1ccccc1n2CCCO |  | 
23 | O=C(CCCc1nc(-c2ccc(Cl)cc2)no1)Nc1ccc2c(c1)c1ccccc1n2CCF |  | 
43 | O=C(CCc1nc(-c2ccc(Cl)cc2)no1)Nc1ccc2c(c1)c1ccccc1n2CCCF |  | 
10 | O=C(CCc1nc(-c2ccc(F)cc2)no1)Nc1ccc2c(c1)c1ccccc1n2CCCF |  | 
25 | O=C(CCCc1nc(-c2ccc(F)cc2Br)no1)Nc1ccc2c(c1)c1ccccc1n2CCCF |  | 
4 | Cc1ccc(-c2noc(CCCC(=O)Nc3ccc4c(c3)c3ccccc3n4CCO)n2)cc1 |  | 
25 | O=C(CCCc1nc(-c2ccc(F)cc2)no1)Nc1ccc2c(c1)c1ccccc1n2CCF |  | 
35 | O=C(CCc1nc(-c2ccc(Br)cc2F)no1)Nc1ccc2c(c1)c1ccccc1n2CCO |  | 
10 | Cc1ccc(-c2noc(CCC(=O)Nc3ccc4c(c3)c3ccccc3n4CCO)n2)cc1 |  | 
12 | O=C(CCCc1nc(-c2ccc(F)cc2)no1)Nc1ccc2c(c1)c1ccccc1n2CCO |  | 
10 | O=C(CCCc1nc(-c2ccc(Cl)cc2)no1)Nc1ccc2c(c1)c1ccccc1n2CCCO |  | 
28 | Cc1ccc(-c2noc(CCC(=O)Nc3ccc4c(c3)c3ccccc3n4CCCO)n2)cc1 |  | 
13 | Cc1ccc(-c2noc(CCC(=O)Nc3ccc4c(c3)c3ccccc3n4CCCF)n2)cc1 |  | 
0 | O=C(CCCc1nc(-c2ccc(F)cc2Br)no1)Nc1ccc2c(c1)c1ccccc1n2CCO |  | 
19 | O=C(CCCc1nc(-c2ccc(F)cc2)no1)Nc1ccc2c(c1)c1ccccc1n2CCCO |  | 
